Source: ChEMBL document CHEMBL3271970, “Radiopharmaceuticals. 16. Halogenated dopamine analogs. Synthesis and radiolabeling of 6-iododopamine and tissue distribution studies in animals” (J Med Chem, 1976)

How the values were obtained:
Kidney [1] = experiment: Biodistribution in kidney of mouse assessed per organ at 8 to 11 x 10^-8 mol, iv measured after 120 mins; type: ADME, organism-based; settings: in vivo, 2 h
In short: (§1)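 [131I]- or [123I]-6-iododopamine in water or saline, used within 30 min of preparation. Injected iv at 8-11 × 10^-8 mol/mouse. Mice killed by ether overdose at 5-240 min; 3-10 mice per time point. Tissue radioactivity expressed as % dose/organ ± SD.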

Mus musculus [2] = experiment: Biodistribution in thyroid gland of mouse assessed per organ at 8 to 11 x 10^-8 mol, iv measured after 30 mins; type: ADME, organism-based; settings: in vivo, 0.5 h
In short: (§2)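 Tracer labelled with either 123I or 131I, in water or saline, used within 30 min of preparation. Mice dosed iv at 8-11 × 10^-8 mol/mouse and killed by ether overdose. Organs counted as % dose/organ ± SD, n = 3-10 mice per time point.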

Rattus norvegicus [3] = experiment: Biodistribution in thyroid gland of rat assessed per organ at 3.6 x 10^-8 mol, iv measured after 5 mins; type: ADME, organism-based; settings: in vivo
In short: (§3)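 [131I]-labelled tracer in water or saline, injected within 30 min of preparation. Rats given 3.6 × 10^-8 mol/rat iv, killed by ether overdose at each time point. Organs excised and radioactivity counted as % dose/organ, mean ± SD of four rats.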

Adrenal medulla [4] = experiment: Biodistribution in adrenal medulla of rat assessed per organ at 3.6 x 10^-8 mol, iv measured after 5 mins; type: ADME, organism-based; settings: in vivo
In short: (§4)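 [131I]-6-iododopamine in water or saline, used within 30 min of preparation. Injected iv at 3.6 × 10^-8 mol/rat. Rats killed by ether overdose at 5, 30 or 60 min, or at 2, 4 or 24 h. Tissue radioactivity expressed as % dose/organ, mean ± SD of four rats.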

Adrenal medulla [5] = experiment: Biodistribution in adrenal medulla of rat assessed per organ at 3.6 x 10^-8 mol, iv measured after 4 hrs; type: ADME, organism-based; settings: in vivo; in short: as §4
Rattus norvegicus [6] = experiment: Biodistribution in thyroid gland of rat assessed per organ at 3.6 x 10^-8 mol, iv measured after 60 mins; type: ADME, organism-based; settings: in vivo, 1 h; in short: as §3
Kidney [7] = experiment: Biodistribution in kidney of mouse assessed per organ at 8 to 11 x 10^-8 mol, iv measured after 240 mins; type: ADME, organism-based; settings: in vivo, 4 h; in short: as §1
Rattus norvegicus [8] = experiment: Biodistribution in thyroid gland of rat assessed per organ at 3.6 x 10^-8 mol, iv measured after 30 mins; type: ADME, organism-based; settings: in vivo, 0.5 h; in short: as §3
[9] = Biodistribution in adrenal cortex of mongrel dog assessed per organ at 1.29 x 10^-6 mol, iv measured after 24 hrs; type: ADME, organism-based, Canis lupus familiaris; settings: in vivo
In short: (§5)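 Radioiodinated ([123I] or [131I]) 6-iododopamine in water or saline, used within 30 min of preparation. Given iv at 1.29 × 10^-6 mol/dog; one dog per time point, killed at 2 or 24 h. Large organs counted as three samples and averaged; adrenals and thyroid taken intact and counted. Expressed as % dose/organ.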

Mus musculus [10] = experiment: Biodistribution in adrenal gland of mouse assessed per organ at 8 to 11 x 10^-8 mol, iv measured after 15 mins; type: ADME, organism-based; settings: in vivo, 0.25 h; in short: as §1
Adrenal medulla [11] = experiment: Biodistribution in adrenal medulla of rat assessed per organ at 3.6 x 10^-8 mol, iv measured after 60 mins; type: ADME, organism-based; settings: in vivo, 1 h; in short: as §4
Liver [12] = experiment: Biodistribution in liver of mouse assessed per organ at 8 to 11 x 10^-8 mol, iv measured after 240 mins; type: ADME, organism-based; settings: in vivo, 4 h; in short: as §1
Liver [13] = experiment: Biodistribution in liver of rat assessed per organ at 3.6 x 10^-8 mol, iv measured after 5 mins; type: ADME, organism-based; settings: in vivo; in short: as §3
Blood [14] = experiment: Biodistribution in blood of rat at 3.6 x 10^-8 mol, iv measured after 2 hrs; type: ADME, organism-based; settings: in vivo
In short: (§6)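 [131I]-6-iododopamine in water or saline, used within 30 min of preparation. Injected iv at 3.6 × 10^-8 mol/rat. Rats killed by ether overdose at 5 min to 24 h. Blood radioactivity expressed as % dose/g, mean ± SD of four rats.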

Liver [15] = experiment: Biodistribution in liver of mouse assessed per organ at 8 to 11 x 10^-8 mol, iv measured after 15 mins; type: ADME, organism-based; settings: in vivo, 0.25 h; in short: as §1
Liver [16] = experiment: Biodistribution in liver of mouse assessed per organ at 8 to 11 x 10^-8 mol, iv measured after 120 mins; type: ADME, organism-based; settings: in vivo, 2 h; in short: as §1
Mus musculus [17] = experiment: Biodistribution in thyroid gland of mouse assessed per organ at 8 to 11 x 10^-8 mol, iv measured after 5 mins; type: ADME, organism-based; settings: in vivo; in short: as §2
Rattus norvegicus [18] = experiment: Biodistribution in adrenal cortex of rat assessed per organ at 3.6 x 10^-8 mol, iv measured after 30 mins; type: ADME, organism-based; settings: in vivo, 0.5 h; in short: as §4
Liver [19] = experiment: Biodistribution in liver of rat assessed per organ at 3.6 x 10^-8 mol, iv measured after 2 hrs; type: ADME, organism-based; settings: in vivo; in short: as §3
Mus musculus [20] = experiment: Biodistribution in adrenal gland of mouse assessed per organ at 8 to 11 x 10^-8 mol, iv measured after 60 mins; type: ADME, organism-based; settings: in vivo, 1 h; in short: as §1
Liver [21] = experiment: Biodistribution in liver of mouse assessed per organ at 8 to 11 x 10^-8 mol, iv measured after 5 mins; type: ADME, organism-based; settings: in vivo; in short: as §1
Kidney [22] = experiment: Biodistribution in kidney of rat assessed per organ at 3.6 x 10^-8 mol, iv measured after 60 mins; type: ADME, organism-based; settings: in vivo, 1 h; in short: as §4
Kidney [23] = experiment: Biodistribution in kidney of rat assessed per organ at 3.6 x 10^-8 mol, iv measured after 2 hrs; type: ADME, organism-based; settings: in vivo; in short: as §4
Blood [24] = experiment: Biodistribution in blood of rat at 3.6 x 10^-8 mol, iv measured after 60 mins; type: ADME, organism-based; settings: in vivo, 1 h; in short: as §6
Liver [25] = experiment: Biodistribution in liver of rat assessed per organ at 3.6 x 10^-8 mol, iv measured after 60 mins; type: ADME, organism-based; settings: in vivo, 1 h; in short: as §3
Rattus norvegicus [26] = experiment: Biodistribution in adrenal cortex of rat assessed per organ at 3.6 x 10^-8 mol, iv measured after 24 hrs; type: ADME, organism-based; settings: in vivo; in short: as §4
[27] = Biodistribution in thyroid gland of mongrel dog assessed per organ at 1.29 x 10^-6 mol, iv measured after 2 hrs; type: ADME, organism-based, Canis lupus familiaris; settings: in vivo
In short: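 Radioiodine-labelled tracer given at 1.29 × 10^-6 mol/dog. One dog per time point, killed at 2 or 24 h. Thyroids and other small organs were taken intact and counted. Large organs were sampled three times and averaged. Result given as % dose/organ.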

Adrenal medulla [28] = experiment: Biodistribution in adrenal medulla of rat assessed per organ at 3.6 x 10^-8 mol, iv measured after 24 hrs; type: ADME, organism-based; settings: in vivo; in short: as §4
Rattus norvegicus [29] = experiment: Biodistribution in adrenal cortex of rat assessed per organ at 3.6 x 10^-8 mol, iv measured after 2 hrs; type: ADME, organism-based; settings: in vivo; in short: as §4
Rattus norvegicus [30] = experiment: Biodistribution in adrenal cortex of rat assessed per organ at 3.6 x 10^-8 mol, iv measured after 60 mins; type: ADME, organism-based; settings: in vivo, 1 h; in short: as §4
[31] = Biodistribution in kidney of mongrel dog assessed per organ at 1.29 x 10^-6 mol, iv measured after 24 hrs; type: ADME, organism-based, Canis lupus familiaris; settings: in vivo; in short: as §5
[32] = Biodistribution in kidney of mongrel dog assessed per organ at 1.29 x 10^-6 mol, iv measured after 2 hrs; type: ADME, organism-based, Canis lupus familiaris; settings: in vivo; in short: as §5
Blood [33] = experiment: Biodistribution in blood of rat at 3.6 x 10^-8 mol, iv measured after 5 mins; type: ADME, organism-based; settings: in vivo; in short: as §6
Mus musculus [34] = experiment: Biodistribution in adrenal gland of mouse assessed per organ at 8 to 11 x 10^-8 mol, iv measured after 240 mins; type: ADME, organism-based; settings: in vivo, 4 h; in short: as §1
Mus musculus [35] = experiment: Biodistribution in thyroid gland of mouse assessed per organ at 8 to 11 x 10^-8 mol, iv measured after 15 mins; type: ADME, organism-based; settings: in vivo, 0.25 h; in short: as §2
Kidney [36] = experiment: Biodistribution in kidney of mouse assessed per organ at 8 to 11 x 10^-8 mol, iv measured after 15 mins; type: ADME, organism-based; settings: in vivo, 0.25 h; in short: as §1
Rattus norvegicus [37] = experiment: Biodistribution in adrenal cortex of rat assessed per organ at 3.6 x 10^-8 mol, iv measured after 4 hrs; type: ADME, organism-based; settings: in vivo; in short: as §4

For `Br.NCCc1cc(O)c(O)cc1[131I]`, the Drug uptake (Kidney [1]) was 0.78 %ID, the Drug uptake (Mus musculus [2]) was 0.084 %ID and the Drug uptake (Rattus norvegicus [3]) was 0.029 %ID. It also gave a Drug uptake (Adrenal medulla [4]) of 0.0247 %ID, a Drug uptake (Adrenal medulla [5]) of 0.0047 %ID and a Drug uptake (Rattus norvegicus [6]) of 0.08 %ID. For the same compound, the Drug uptake (Kidney [7]) was 0.79 %ID, the Drug uptake (Rattus norvegicus [8]) was 0.062 %ID and the Drug uptake [9] was 0.0104 %ID. It also gave a Drug uptake (Mus musculus [10]) of 0.015 %ID, a Drug uptake (Adrenal medulla [11]) of 0.0038 %ID and a Drug uptake (Liver [12]) of 0.94 %ID. For the same compound, the Drug uptake (Liver [13]) was 4.58 %ID, the Drug uptake (Blood [14]) was 0.052 %ID and the Drug uptake (Liver [15]) was 3.64 %ID. The Drug uptake (Liver [16]) was 0.84 %ID, the Drug uptake (Mus musculus [17]) was 0.094 %ID and the Drug uptake (Rattus norvegicus [18]) was 0.0062 %ID. For the same compound, the Drug uptake (Liver [19]) was 0.33 %ID, the Drug uptake (Mus musculus [20]) was 0.0087 %ID and the Drug uptake (Liver [21]) was 7.1 %ID. It also gave a Drug uptake (Kidney [22]) of 0.72 %ID, a Drug uptake (Kidney [23]) of 0.168 %ID and a Drug uptake (Blood [24]) of 0.131 %ID. For the same compound, the Drug uptake (Liver [25]) was 0.67 %ID, the Drug uptake (Rattus norvegicus [26]) was 0.000081 %ID and the Drug uptake [27] was 0.026 %ID. For the same compound, the Drug uptake (Adrenal medulla [28]) was 0.0021 %ID, the Drug uptake (Rattus norvegicus [29]) was 0.0028 %ID and the Drug uptake (Rattus norvegicus [30]) was 0.007 %ID. For the same compound, the Drug uptake [31] was 0.075 %ID, the Drug uptake [32] was 0.77 %ID and the Drug uptake (Blood [33]) was 0.66 %ID. It also gave a Drug uptake (Mus musculus [34]) of 0.012 %ID, a Drug uptake (Mus musculus [35]) of 0.067 %ID and a Drug uptake (Kidney [36]) of 3.44 %ID. The Drug uptake (Rattus norvegicus [37]) was 0.002 %ID.
